H9c2 TAG inh – triacylglycerol accumulation inhibition; H9c2 cells, Nile Red lipid (TAG) fluorescence; cells loaded with 200 µM oleic acid; inhibition, % at 12.5 µM; hit rate 0.66% among 230,000; AID 651582;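 active means pattern-corrected inhibition of lipid staining of at least 50% with the nuclear-stain viability signal not falling by more than 50%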;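 further: 0% = DMSO wells and 100% = triacsin C control wells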
CXCR6 inh – inhibitors of human CXCR6 receptor; inhibition, % at 20 µM; CHO-K1 PathHunter CXCR6 beta-arrestin, luminescence; hit rate 0.36% among 360,000; O00574; in the data active means inhibition above about 34%, passing the limit was not always enough;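 further: antagonist mode with CXCL16 agonist at 10 nM final; 0% = 10 nM CXCL16 with DMSO and 100% = unstimulated wells without agonist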
Target sequence (O00574 whole entry, looked up): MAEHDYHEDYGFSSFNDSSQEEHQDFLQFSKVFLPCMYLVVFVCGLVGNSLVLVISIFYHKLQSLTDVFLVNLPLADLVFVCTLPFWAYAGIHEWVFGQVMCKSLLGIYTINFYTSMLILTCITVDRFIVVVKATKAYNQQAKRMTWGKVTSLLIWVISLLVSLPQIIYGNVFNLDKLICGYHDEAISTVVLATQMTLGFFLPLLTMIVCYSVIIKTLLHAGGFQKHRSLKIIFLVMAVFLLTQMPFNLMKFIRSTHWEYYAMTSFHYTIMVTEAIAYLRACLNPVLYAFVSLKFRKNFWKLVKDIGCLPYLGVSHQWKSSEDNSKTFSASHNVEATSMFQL
APJ antag – antagonists of human APJ apelin receptor | CHO-K1 APJ beta-arrestin complementation, luminescence | inhibition, % at 20 µM | hit rate 0.32% among 330,000 | AID 2521;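 active means inhibition above about 40% at 20 µM, limit read from the data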;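 further: cells challenged with 10 nM apelin-13 agonist together with compound; plate controls were apelin-13 plus DMSO wells for no effect and DMSO wells lacking apelin-13 for full effect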
EBI2 antag – antagonists of human EBI2 receptor | EBI2 beta-arrestin recruitment, luminescence, 7a,25-OHC stimulated | inhibition, % at 5 µM | hit rate 0.81% among 360,000; in the data active means inhibition above about 38%;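 further: enzyme fragment complementation signal reports receptor beta-arrestin coupling in cells; 0% = agonist plus DMSO wells and 100% = wells without agonist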
APJ agonist – agonists of human APJ apelin receptor | CHO-K1 APJ PathHunter beta-arrestin, luminescence; 0% DMSO wells, 100% apelin | activation, % at 20 µM | hit rate 0.11% among 330,000;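 active means activation more than six SD over the plate average, tested at 20 µM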;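 further: 0% = DMSO alone and 100% = apelin-13 at 10 nM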
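Assay system: CHO-K1 cells stably expressing ProLink-tagged human APJ and arrestin–beta-gal acceptor. Compound dosing: 20 µM single point, 1% DMSO. Times: 16-18 h seeding, 90 min dark compound exposure, 60 min detection. Detection: beta-gal luminescence. Evaluation: APJ–arrestin association signal. Controls: negative DMSO alone, positive Apelin-13 at 10 nM.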
CCR6 antagonist – antagonists of human CCR6 receptor. P51684. CHO-K1 CCR6 PathHunter beta-arrestin, luminescence, CCL20-stimulated. inhibition, % at 20 µM. hit rate 0.49% among 340,000;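 active means compounds whose inhibition of the agonist-driven luminescence signal at 20 µM reaches about 50%, limit read from the data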;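 further: cells stimulated with CCL20 at 14 nM final; plate controls were DMSO with CCL20 for no effect and DMSO without agonist for full effect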
Target sequence (P51684 whole entry, looked up): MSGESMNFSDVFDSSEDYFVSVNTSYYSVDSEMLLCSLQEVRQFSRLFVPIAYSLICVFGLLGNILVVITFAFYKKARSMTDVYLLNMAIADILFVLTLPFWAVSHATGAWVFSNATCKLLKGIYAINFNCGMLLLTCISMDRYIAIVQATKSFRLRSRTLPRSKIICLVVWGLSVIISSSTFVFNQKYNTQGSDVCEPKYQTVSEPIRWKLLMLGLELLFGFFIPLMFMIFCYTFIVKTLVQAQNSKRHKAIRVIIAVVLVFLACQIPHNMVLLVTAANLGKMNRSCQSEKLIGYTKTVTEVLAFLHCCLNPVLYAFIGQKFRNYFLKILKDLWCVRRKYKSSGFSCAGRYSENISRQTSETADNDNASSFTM
EBI2 conf – EBI2 (human) antagonism, single concentration confirmation. shares compounds with EBI2 antag. EBI2 beta-arrestin luminescence, 7a,25-OHC antagonism. inhibition, % at 5 µM. hit rate 29% among 2,400;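 active means inhibition of at least 50%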
EBI2 ag – EBI2 agonism counter-screen | shares compounds with EBI2 antag | EBI2-expressing cells, agonist mode, luminescence, 60 min; 0% vehicle, 100% 7α,25-dihydroxycholesterol control | activation, % at 5 µM | 2,400 tested, under 10 active;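 active means activation of at least 50%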
bGal counter – inhibits E. coli beta-galactosidase, counter-screen for EBI2 antagonists; inhibition, % at 5 µM; purified beta-galactosidase, luminescent Galacton Star, 15 min; shares compounds with EBI2 antag; hit rate 1% among 2,400;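 active means replicate-average signal at least 3 plate SD below neutral wells, shown as high inhibition, flagging enzyme-inhibiting false positives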;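 further: 0% = DMSO wells with enzyme and 100% = wells lacking enzyme; higher means stronger loss of beta-gal luminescence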
* = called active by the depositor; . = no result shown. Shown are actives, neighbours in structure and some others; about 1.9% of the full set was active somewhere.

SMILES | H9c2 TAG inh | CXCR6 inh | APJ antag | EBI2 antag | APJ agonist | CCR6 antagonist | EBI2 conf | EBI2 ag | bGal counter
CC(=O)c1c(C)[nH]c(C(=O)OCc2csc(CC(=O)Nc3ccccc3C)n2)c1C | -3 | -5 | -16 | 4 | 3 | 14 | . | . | .
COc1ccc(CN2C(=O)c3cccnc3C2=O)cc1S(=O)(=O)N(C)c1ccc(C)cc1 | . | 10 | 5 | 2 | -2 | 11 | . | . | .
CC(C)N1CCc2c(sc(NC(=O)c3ccc4ccccc4c3)c2C(N)=O)C1 | 32 | 12 | 13 | -6 | -4 | 17 | . | . | .
O=C(COc1ccc2cc(Br)ccc2c1)N1CCCC1 | -1 | 0 | 6 | 69* | 4 | 3 | 44 | 2 | 8
COc1ccc(Br)cc1CN(C)CC(O)COc1ccc(Br)cc1 (centres undefined) | . | -7 | 12 | 91* | -1 | 10 | 59* | -1 | -12
COc1ccc2oc(C(=O)N3CCN(C(c4ccccc4)c4ccccc4)CC3)c(C)c2c1 | 2 | 5 | 10 | 92* | -1 | 20 | 68* | 3 | 8
O=C(c1ccc2ccccc2c1)N1CCN(c2ccc(C(F)(F)F)cn2)CC1 | -12 | -20 | 6 | 85* | -4 | 14 | 71* | 2 | 10
CN1CCN(C(=O)/C=C/c2cccc(Cl)c2)CC1 | 1 | -2 | 4 | 46* | 26 | 19 | 10 | -1 | -5
C=CCn1cccc(C(=O)Nc2ccc(F)cc2)c1=O | . | -15 | 11 | 5 | -2 | -2 | . | . | .
Cc1ccc(OCC(=O)N2CCN(C(=O)c3ccncc3)CC2)cc1 | 4 | -2 | 2 | 44* | -1 | -6 | 27 | 2 | 4
O=C(NCCO)c1ccc(Oc2ccc(C(F)(F)F)cc2[N+](=O)[O-])cc1 | -9 | 0 | -3 | -17 | -1 | 4 | . | . | .
Cc1ccc(NC(=O)c2ccc(CSc3ccccn3)cc2)cc1 | 24 | 0 | -3 | 46* | -5 | 2 | 31 | -1 | -14
CCCOc1ccc(/C=C/C(=O)N2CCN(c3ccccn3)CC2)cc1 | -5 | -2 | 3 | 46* | -4 | 2 | 40 | 1 | -1
COc1cccc(CN2CCN(C(=O)c3cccc(OC)c3)CC2)c1 | . | 3 | 4 | -4 | -1 | 13 | . | . | .
CNc1ncnc2c1ncn2[C@H]1CN(Cc2ccncc2)C[C@@H](CO)O1 | 20 | -2 | . | -5 | . | . | . | . | .
O=C(COC(=O)C12CC3CC(CC(C3)C1)C2)NNC(=O)c1ccccc1 | 6 | 0 | -8 | -8 | -1 | -18 | . | . | .
CC(C)C[C@@H](CN1CCC[C@@H]1CN1C(=S)NC[C@@H]1Cc1ccc(O)cc1)N1C[C@H](Cc2ccc(O)cc2)N(CC2CCCCC2)C1=S | . | 1 | . | 89* | . | . | 42 | -1 | -11
O=C(Nc1cccc(S(=O)(=O)NC2=NCCC2)c1)c1cn(-c2ccccc2)nc1-c1ccc(F)cc1 | 6 | -7 | 1 | 18 | 1 | 5 | . | . | .
C=CCn1c(C)c(C(C)=O)c(N2CCN(C(c3ccccc3)c3ccccc3)CC2)nc1=S | 13 | 13 | 20 | 54* | -2 | 23 | 24 | 1 | 3
COc1ccc(OCC(O)Cn2c(=N)n(Cc3ccccc3)c3ccccc32)cc1 (centres undefined) | -6 | -6 | 4 | -3 | 1 | 12 | . | . | .
NC(=O)[C@@H]1CC2(CC(c3cccc(NC(=O)[C@H]4CCC(=O)N4)c3)=NO2)CN1C(=O)COc1ccc(Cl)cc1 (some centres undefined) | 10 | -6 | 22 | -4 | -6 | -6 | . | . | .
COc1ccc(/C=C2/C(=O)ON=C2C)cc1Cl | . | -6 | 3 | -6 | -1 | -8 | . | . | .
COc1ccc(S(=O)(=O)N2CCN(c3nn(C)c(=O)n(C)c3=O)CC2)cc1 | -4 | 3 | -15 | 2 | -2 | 1 | . | . | .
COc1ccc(C(=O)Nc2ccc(O)c3c(=O)cc(-c4cccc(Cl)c4)oc23)cc1 | 8 | 6 | 24 | 44* | -6 | 23 | 21 | 0 | 6
Cn1c(-c2cccc([N+](=O)[O-])c2)cnc1NCc1cccc(F)c1 | 11 | -8 | -6 | -9 | -3 | 17 | . | . | .
SMILES | H9c2 TAG inh | CXCR6 inh | APJ antag | EBI2 antag | APJ agonist | CCR6 antagonist | EBI2 conf | EBI2 ag | bGal counter
CCOc1ccc(C(=O)C2CCN(C(=O)c3ccc([N+](=O)[O-])cc3)CC2)cc1 | . | -13 | -28 | 84* | 1 | -4 | 53* | -1 | -5
CSc1ccc(/C=C/C(=O)c2ccc(NC(=O)C(C)C)cc2)cc1 | 6 | 13 | -3 | 75* | -1 | 7 | 66* | -1 | -6
O=[N+]([O-])c1ccc(-c2cn(-c3ccc(Cl)cc3)cn2)cc1 | . | -6 | . | 31 | . | . | . | . | .
CCn1cc(CN2CCC(n3nccc3NC(=O)c3ccc(OC)cc3)CC2)cn1 | . | -5 | 5 | -6 | -3 | 10 | . | . | .
COc1ccc(CN(C)C(=O)Cc2c[nH]c3ccccc23)cc1 | . | -4 | 2 | 52* | -1 | 11 | 31 | 0 | -9
Cc1ccc(CONC(=O)c2ccc(OC(F)F)cc2)cc1 | -1 | -4 | 18 | 78* | 0 | 6 | 71* | 0 | 8
CCc1nc2ccc(C(=O)Nc3cc(-c4ccccc4)ccc3OC)cn2c1N(C)C(=O)c1cccc(OC)c1 | -4 | 11 | . | 43* | . | . | 16 | -1 | -14
O=C(/C=C/c1ccc(OC2CSC2)cc1)c1ccc(Cl)cc1 | . | 0 | 14 | 43* | -3 | 2 | 12 | 0 | 8
C=C(C)COc1ccc(-c2nc(N)nc(C)c2-c2ccc(OC)cc2)c(O)c1 | . | 7 | 2 | 44* | -3 | 2 | 22 | -1 | -14
Cc1ccc(OCC(O)CN2CCN(CC(O)COc3ccc(C)cc3)CC2)cc1 (centres undefined) | . | 1 | 12 | 45* | -3 | 4 | 21 | 0 | 4
O=C(N/N=C\c1cn(-c2ccccc2)nc1-c1ccccc1)c1ccc(Br)o1 | 48 | 8 | -4 | 7 | 0 | 3 | . | . | .
CC[C@]12c3[nH]c4ccc(Cl)cc4c3CCN1C(=O)[C@@H](CC(=O)NCc1ccc(OC)c(OC)c1)C[C@@H]2C(=O)N1CCN(C(=O)c2ccco2)CC1 | 2 | -9 | . | -4 | . | 30 | . | . | .
CCOC(=O)c1cnn(-c2nc(-c3ccc(F)cc3)cs2)c1C(F)(F)F | -35 | -12 | -6 | 53* | -2 | 7 | 56* | 1 | 6
COc1cc2nc(SCc3c(C)noc3C)n(CCC3=CCCCC3)c(=O)c2cc1OC | 39 | 27 | 7 | 46* | 9 | 22 | 15 | -1 | -6
CC(=O)c1ccc(S(=O)(=O)N2CCN(C(=O)CSc3ccc(C)c(C)c3)CC2)cc1 | . | -12 | -24 | 70* | 0 | 3 | 31 | -1 | -10
